Assay results as given in ChEMBL document CHEMBL5712080, “PRMT5 promotes cell proliferation by inhibiting BTG2 expression via the ERK signaling pathway in hepatocellular carcinoma” (Cancer Med, 2018).
Activity calls are given as the source filed them.

Experiments:
SK-HEP1 [1] = assay: Reversal of ERK phosphorylation level in human SK-HEP1 cells at 500 nM for 4 days in presence of PD184352 by Western blotting analysis; assay type: functional, cell-based; settings: time 4.0 day
Huh-7 [2] = assay: Reversal of H4R3me2s level in human Huh-7 cells at 500 nM for 4 days in presence of PD184352 by Western blotting analysis; assay type: functional, cell-based; settings: time 4.0 day
[3] = biological target: Protein arginine N-methyltransferase 5 (Homo sapiens) (UniProt O14744); assay: Inhibition of PRMT5 in human SK-HEP1 cells assessed as upregulation of BTG2 protein level at 500 nM for 4 days by Western blot analysis; assay type: cell-based; settings: time 4.0 day
Sequence of Protein arginine N-methyltransferase 5 (Homo sapiens) (O14744 whole entry): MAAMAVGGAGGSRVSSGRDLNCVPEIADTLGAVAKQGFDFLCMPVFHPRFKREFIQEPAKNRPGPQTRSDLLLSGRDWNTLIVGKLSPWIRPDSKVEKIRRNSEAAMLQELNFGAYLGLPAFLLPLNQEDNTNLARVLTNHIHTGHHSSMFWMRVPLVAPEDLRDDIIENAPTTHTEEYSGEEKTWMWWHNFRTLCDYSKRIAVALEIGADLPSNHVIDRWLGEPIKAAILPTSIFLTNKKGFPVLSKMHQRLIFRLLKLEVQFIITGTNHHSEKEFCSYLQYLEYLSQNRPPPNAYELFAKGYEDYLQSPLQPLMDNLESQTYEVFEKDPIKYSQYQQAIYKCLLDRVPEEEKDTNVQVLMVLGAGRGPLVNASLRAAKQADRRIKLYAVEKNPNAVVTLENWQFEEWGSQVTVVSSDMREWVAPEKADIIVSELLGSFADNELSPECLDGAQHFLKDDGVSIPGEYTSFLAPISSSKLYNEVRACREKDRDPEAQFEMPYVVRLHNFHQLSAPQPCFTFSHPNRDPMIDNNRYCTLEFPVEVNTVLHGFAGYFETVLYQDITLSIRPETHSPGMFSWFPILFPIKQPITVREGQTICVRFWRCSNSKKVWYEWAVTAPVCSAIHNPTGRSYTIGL

SK-HEP1 [4] = assay: Reversal of H4R3me2s level in human SK-HEP1 cells at 500 nM for 4 days in presence of PD184352 by Western blotting analysis; assay type: functional, cell-based; settings: time 4.0 day
[5] = biological target: Protein arginine N-methyltransferase 5 (Homo sapiens) (UniProt O14744); assay: Inhibition of PRMT5 in human Huh-7 cells assessed as upregulation of ERK phosphorylation level at 500 nM for 4 days by Western blot analysis; assay type: cell-based; settings: time 4.0 day
[6] = biological target: Protein arginine N-methyltransferase 5 (Homo sapiens) (UniProt O14744); assay: Inhibition of PRMT5 in human Huh-7 cells assessed as H4R3me2s protein level at 500 nM for 4 days by Western blot analysis; assay type: cell-based; settings: time 4.0 day
Huh-7 [7] = assay: Reversal of BTG2 protein level in human Huh-7 cells at 500 nM for 4 days in presence of PD184352 by Western blotting analysis; assay type: functional, cell-based; settings: time 4.0 day
[8] = biological target: Protein arginine N-methyltransferase 5 (Homo sapiens) (UniProt O14744); assay: Inhibition of PRMT5 in human Huh-7 cells assessed as upregulation of BTG2 protein level at 500 nM for 4 days by Western blot analysis; assay type: cell-based; settings: time 4.0 day
Huh-7 [9] = assay: Reversal of ERK phosphorylation level in human Huh-7 cells at 500 nM for 4 days in presence of PD184352 by Western blotting analysis; assay type: functional, cell-based; settings: time 4.0 day
SK-HEP1 [10] = assay: Reversal of BTG2 protein level in human SK-HEP1 cells at 500 nM for 4 days in presence of PD184352 by Western blotting analysis; assay type: functional, cell-based; settings: time 4.0 day
[11] = biological target: Protein arginine N-methyltransferase 5 (Homo sapiens) (UniProt O14744); assay: Inhibition of PRMT5 in human SK-HEP1 cells assessed as upregulation of ERK phosphorylation level at 500 nM for 4 days by Western blot analysis; assay type: cell-based; settings: time 4.0 day
[12] = biological target: Protein arginine N-methyltransferase 5 (Homo sapiens) (UniProt O14744); assay: Inhibition of PRMT5 in human SK-HEP1 cells assessed as H4R3me2s protein level at 500 nM for 4 days by Western blot analysis; assay type: cell-based; settings: time 4.0 day
SK-HEP1 [13] = assay: Upregulation of BTG2 protein in PRMT5 knockdown human SK-HEP1 cells at 20 microM for 24 hrs by Western blot analysis; assay type: functional, cell-based
How it was run: (§1)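 Huh7 or SK-Hep1 cells stably carrying lentiviral shRNA against PRMT5, selected 2 weeks in puromycin (final 1 μg/mL), grown in DMEM/10% FBS at 37°C, 5% CO2. Cells pretreated 24 h with 20 μM PD184352 (ERK phosphorylation inhibitor). RIPA lysates run on 8–12% SDS-PAGE, PVDF, 5% milk block, primary antibody overnight at 4°C, HRP secondary, chemiluminescent detection. Histone 3 was the nuclear loading control.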

Huh-7 [14] = assay: Upregulation of BTG2 protein in PRMT5 knockdown human Huh-7 cells at 20 microM for 24 hrs by Western blot analysis; assay type: functional, cell-based; how it was run: as §1

O=C(NC[C@H](O)CN1CCc2ccccc2C1)c1ccnc(NC2CCC2)c1
active: Activity (SK-HEP1 [1]) | Activity (Huh-7 [2]) | inhibition [3] | Activity (SK-HEP1 [4]) | inhibition [5] | inhibition [6] | Activity (Huh-7 [7]) | inhibition [8] | Activity (Huh-7 [9]) | Activity (SK-HEP1 [10]) | inhibition [11] | inhibition [12]

O=C(NOCC1CC1)c1ccc(F)c(F)c1Nc1ccc(I)cc1Cl
active: Activity (SK-HEP1 [13]) | Activity (Huh-7 [14])
